The text below walks through data of ChEMBL document CHEMBL2034931, “Discovery of Novel Small Molecule Mer Kinase Inhibitors for the Treatment of Pediatric Acute Lymphoblastic Leukemia” (ACS Med Chem Lett, 2012).

pIC50: −log10 of the molar value.

In general, inhibition refers to the relative decrease from the control value, in per cent. One may read the Vdss as the apparent volume that relates the amount in the body to the concentration in plasma or blood. One may read the pIC50 as the negative decadic logarithm of the IC50, by convention in mol/L.

Data set [1] addresses Receptor-type tyrosine-protein kinase FLT3 (Homo sapiens) (UniProt P36888). Description: Inhibition of FLT3 at 10 times IC50 concentration after 90 mins in presence of ATP. In outline:
(§1)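 Single-concentration screen across a kinase panel spanning the main kinase families, the TAM family and the related MET family. Each sample was run in duplicate, and the read-out was percent inhibition of kinase activity.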

In data set [2] the target is MAP kinase-activated protein kinase 2 (Homo sapiens) (UniProt P49137). Description: Inhibition of MAPKAPK2 at 10 times IC50 concentration after 90 mins in presence of ATP. The procedure, abridged:
as §1

The target of data set [3] is Proto-oncogene tyrosine-protein kinase receptor Ret (Homo sapiens) (UniProt P07949). The experiment in a line: Inhibition of Ret at 10 times IC50 concentration after 90 mins in presence of ATP. The procedure, abridged: as §1
Proto-oncogene tyrosine-protein kinase receptor Ret (Homo sapiens), sequence (P07949 whole entry): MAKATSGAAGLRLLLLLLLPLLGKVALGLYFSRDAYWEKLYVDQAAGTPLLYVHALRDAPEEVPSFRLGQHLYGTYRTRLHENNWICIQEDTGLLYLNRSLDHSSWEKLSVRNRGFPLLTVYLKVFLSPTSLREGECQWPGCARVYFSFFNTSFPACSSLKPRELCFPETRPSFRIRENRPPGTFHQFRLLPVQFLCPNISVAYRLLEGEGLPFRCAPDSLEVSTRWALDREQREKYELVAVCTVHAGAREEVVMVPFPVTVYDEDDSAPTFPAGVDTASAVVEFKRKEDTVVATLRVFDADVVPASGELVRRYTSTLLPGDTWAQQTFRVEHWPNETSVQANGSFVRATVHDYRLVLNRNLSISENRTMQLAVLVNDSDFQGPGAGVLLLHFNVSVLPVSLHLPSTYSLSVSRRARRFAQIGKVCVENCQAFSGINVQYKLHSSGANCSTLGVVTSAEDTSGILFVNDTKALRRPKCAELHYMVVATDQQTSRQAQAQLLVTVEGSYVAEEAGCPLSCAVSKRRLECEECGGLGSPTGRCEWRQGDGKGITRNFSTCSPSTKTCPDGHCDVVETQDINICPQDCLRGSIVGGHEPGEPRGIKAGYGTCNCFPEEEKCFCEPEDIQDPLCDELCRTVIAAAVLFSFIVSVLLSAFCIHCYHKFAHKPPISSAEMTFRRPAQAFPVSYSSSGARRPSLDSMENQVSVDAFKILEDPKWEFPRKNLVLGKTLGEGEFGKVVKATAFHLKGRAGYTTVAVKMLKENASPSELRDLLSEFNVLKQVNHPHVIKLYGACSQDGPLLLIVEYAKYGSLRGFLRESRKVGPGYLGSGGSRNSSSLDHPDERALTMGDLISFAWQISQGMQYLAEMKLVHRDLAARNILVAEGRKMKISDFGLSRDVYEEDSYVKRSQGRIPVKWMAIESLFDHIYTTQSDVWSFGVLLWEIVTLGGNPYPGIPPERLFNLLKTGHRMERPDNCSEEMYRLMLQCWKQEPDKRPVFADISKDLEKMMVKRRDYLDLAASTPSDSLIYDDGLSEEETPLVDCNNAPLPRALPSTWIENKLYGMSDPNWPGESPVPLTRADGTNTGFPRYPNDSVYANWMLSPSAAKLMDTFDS
In data set [4] the test system is Proto-oncogene tyrosine-protein kinase receptor Ret (Homo sapiens), P07949 [Y791F]. Description: Inhibition of Ret Y791F mutant at 10 times IC50 concentration after 90 mins in presence of ATP. In outline:
as §1

Data set [5] relates to Mus musculus. Description: Volume of distribution at steady state in Swiss mouse at 3 mg/kg, iv. More on the design: dose 3 mg/kg, route intravenous. It is filed as ADME, organism-based. The following applies: in vivo.
Data set [6] has as its system Mus musculus. Description: Oral bioavailability in Swiss mouse at 3 mg/kg. The following applies: in vivo. It is filed as ADME, organism-based.
Data set [7] deals with T1, Tyrosine-protein kinase receptor UFO (Homo sapiens, UniProt P30530).
T1 sequence (P30530 whole entry): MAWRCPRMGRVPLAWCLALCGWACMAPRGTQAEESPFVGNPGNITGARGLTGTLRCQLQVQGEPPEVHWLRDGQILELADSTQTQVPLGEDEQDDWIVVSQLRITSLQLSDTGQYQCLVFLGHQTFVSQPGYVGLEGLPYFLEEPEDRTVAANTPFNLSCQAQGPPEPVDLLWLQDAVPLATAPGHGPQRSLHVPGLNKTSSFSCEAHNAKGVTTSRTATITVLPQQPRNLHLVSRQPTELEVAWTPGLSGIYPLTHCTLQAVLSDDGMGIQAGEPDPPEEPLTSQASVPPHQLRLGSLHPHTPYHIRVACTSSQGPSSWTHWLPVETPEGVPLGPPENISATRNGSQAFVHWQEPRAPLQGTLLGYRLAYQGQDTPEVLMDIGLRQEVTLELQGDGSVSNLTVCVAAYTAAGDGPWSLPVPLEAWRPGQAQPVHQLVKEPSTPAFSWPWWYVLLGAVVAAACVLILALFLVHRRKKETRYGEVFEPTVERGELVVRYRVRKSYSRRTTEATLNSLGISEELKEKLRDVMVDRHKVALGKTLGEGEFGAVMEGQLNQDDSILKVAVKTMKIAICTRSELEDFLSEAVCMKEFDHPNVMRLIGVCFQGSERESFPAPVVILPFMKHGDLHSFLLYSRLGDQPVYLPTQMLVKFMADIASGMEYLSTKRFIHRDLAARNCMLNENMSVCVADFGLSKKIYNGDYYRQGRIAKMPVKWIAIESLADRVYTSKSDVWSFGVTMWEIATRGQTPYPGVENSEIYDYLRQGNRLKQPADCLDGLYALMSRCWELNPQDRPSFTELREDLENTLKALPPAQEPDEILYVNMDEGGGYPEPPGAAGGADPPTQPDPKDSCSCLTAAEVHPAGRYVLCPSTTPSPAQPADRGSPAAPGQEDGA
Description: Inhibition of Axl using KKKKEEIYFFF-CONH2 as substrate after 180 mins by microfluid capillary electrophoresis assay.

The target of data set [8] is T2, Tyrosine-protein kinase receptor TYRO3 (Homo sapiens, UniProt Q06418).
T2 sequence (Q06418 whole entry): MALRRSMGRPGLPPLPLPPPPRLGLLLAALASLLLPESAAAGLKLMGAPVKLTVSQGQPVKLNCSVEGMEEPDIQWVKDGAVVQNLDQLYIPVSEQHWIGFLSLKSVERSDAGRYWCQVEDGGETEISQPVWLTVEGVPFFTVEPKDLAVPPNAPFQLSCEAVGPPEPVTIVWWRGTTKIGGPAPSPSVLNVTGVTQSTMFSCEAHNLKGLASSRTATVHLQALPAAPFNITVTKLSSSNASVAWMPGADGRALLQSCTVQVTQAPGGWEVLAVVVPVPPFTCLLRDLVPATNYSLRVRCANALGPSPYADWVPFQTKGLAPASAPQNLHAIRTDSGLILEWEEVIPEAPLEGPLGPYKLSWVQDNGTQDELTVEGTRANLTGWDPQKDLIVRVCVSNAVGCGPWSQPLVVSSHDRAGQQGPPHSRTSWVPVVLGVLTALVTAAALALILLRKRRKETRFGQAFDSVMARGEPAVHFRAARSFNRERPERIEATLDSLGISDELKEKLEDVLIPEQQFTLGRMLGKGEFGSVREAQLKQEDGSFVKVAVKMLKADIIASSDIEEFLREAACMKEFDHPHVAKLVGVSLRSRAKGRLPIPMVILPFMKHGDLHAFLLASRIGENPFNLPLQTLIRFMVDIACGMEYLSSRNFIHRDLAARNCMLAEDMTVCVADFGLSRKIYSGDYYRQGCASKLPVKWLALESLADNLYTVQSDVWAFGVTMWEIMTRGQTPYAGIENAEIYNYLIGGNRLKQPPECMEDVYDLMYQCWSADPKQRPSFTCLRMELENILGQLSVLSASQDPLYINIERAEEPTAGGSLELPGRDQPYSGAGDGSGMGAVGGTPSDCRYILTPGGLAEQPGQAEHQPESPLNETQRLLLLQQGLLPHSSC
The experiment in a line: Inhibition of Tyro3 using EFPIYDFLPAKKK-CONH2 as substrate after 180 mins by microfluid capillary electrophoresis assay.

Data set [9] has as its target T3, Tyrosine-protein kinase Mer (Homo sapiens, UniProt Q12866).
T3 sequence (Q12866 whole entry): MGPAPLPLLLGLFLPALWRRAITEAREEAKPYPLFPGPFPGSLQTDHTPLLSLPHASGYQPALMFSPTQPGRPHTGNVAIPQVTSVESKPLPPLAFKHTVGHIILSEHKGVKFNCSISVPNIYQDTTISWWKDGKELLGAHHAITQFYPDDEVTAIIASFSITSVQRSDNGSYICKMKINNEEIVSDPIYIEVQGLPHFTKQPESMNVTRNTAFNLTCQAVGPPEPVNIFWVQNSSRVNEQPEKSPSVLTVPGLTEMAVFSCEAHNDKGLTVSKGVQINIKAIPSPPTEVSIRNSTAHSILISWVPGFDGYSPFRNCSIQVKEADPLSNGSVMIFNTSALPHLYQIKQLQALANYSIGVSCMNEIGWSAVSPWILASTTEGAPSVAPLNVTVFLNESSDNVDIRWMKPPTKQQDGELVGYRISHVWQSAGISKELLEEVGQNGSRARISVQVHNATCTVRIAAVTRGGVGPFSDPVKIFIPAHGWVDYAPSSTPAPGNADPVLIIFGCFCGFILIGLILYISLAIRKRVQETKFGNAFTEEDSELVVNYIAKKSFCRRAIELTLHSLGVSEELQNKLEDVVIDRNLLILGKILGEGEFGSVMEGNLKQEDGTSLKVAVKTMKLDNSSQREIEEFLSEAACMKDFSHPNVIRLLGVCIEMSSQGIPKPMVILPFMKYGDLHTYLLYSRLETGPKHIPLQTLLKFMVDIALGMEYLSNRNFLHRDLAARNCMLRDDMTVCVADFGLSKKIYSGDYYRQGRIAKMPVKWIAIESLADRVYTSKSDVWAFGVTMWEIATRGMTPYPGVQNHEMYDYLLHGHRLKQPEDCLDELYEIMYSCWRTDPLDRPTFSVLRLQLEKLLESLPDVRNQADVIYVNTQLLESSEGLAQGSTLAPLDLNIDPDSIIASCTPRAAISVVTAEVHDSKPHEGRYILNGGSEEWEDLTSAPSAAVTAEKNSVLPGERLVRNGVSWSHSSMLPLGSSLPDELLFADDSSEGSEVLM
Description: Inhibition of Mer expressed in Escherichia coli BL21 (DE3) cells using EFPIYDFLPAKKK-CONH2 as substrate after 180 mins by microfluid capillary electrophoresis assay.

MAP kinase-activated protein kinase 2 (Homo sapiens), sequence (P49137 whole entry, looked up): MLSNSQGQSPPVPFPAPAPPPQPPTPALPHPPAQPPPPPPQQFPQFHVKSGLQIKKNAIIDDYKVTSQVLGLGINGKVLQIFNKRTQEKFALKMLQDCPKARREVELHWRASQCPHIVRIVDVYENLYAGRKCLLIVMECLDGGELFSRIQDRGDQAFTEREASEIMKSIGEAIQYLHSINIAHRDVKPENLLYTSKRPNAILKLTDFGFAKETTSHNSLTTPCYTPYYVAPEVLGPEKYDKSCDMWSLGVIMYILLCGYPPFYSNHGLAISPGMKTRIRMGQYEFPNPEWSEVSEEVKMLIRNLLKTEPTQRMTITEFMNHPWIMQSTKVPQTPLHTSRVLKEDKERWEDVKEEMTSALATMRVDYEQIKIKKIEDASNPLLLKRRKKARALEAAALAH
Receptor-type tyrosine-protein kinase FLT3 (Homo sapiens), sequence (P36888 whole entry): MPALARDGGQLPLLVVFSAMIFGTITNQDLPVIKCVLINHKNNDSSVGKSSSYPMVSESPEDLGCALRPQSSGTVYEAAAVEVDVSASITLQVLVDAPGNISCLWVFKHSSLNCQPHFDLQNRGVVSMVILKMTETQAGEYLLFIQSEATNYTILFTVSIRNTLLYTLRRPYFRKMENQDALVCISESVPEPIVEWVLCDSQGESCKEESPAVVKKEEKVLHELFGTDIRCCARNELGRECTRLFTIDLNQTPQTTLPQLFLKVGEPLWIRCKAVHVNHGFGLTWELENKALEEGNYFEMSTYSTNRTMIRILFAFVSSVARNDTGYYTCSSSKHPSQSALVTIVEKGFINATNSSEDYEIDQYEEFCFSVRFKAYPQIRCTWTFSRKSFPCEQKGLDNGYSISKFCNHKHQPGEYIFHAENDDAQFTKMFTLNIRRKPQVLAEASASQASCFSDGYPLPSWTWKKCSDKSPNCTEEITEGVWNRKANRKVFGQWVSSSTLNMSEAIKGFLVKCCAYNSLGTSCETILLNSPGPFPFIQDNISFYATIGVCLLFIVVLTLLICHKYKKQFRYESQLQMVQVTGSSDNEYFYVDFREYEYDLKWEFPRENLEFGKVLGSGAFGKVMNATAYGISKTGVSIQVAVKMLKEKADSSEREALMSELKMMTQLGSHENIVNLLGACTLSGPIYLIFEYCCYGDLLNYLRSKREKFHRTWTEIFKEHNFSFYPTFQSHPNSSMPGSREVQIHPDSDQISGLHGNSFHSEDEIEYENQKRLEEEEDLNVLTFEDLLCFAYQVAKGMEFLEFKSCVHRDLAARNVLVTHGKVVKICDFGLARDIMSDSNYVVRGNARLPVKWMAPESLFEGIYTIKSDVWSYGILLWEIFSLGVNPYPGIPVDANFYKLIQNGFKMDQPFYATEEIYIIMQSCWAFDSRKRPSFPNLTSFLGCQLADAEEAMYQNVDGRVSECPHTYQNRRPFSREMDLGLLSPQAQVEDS
Proto-oncogene tyrosine-protein kinase receptor Ret (Homo sapiens), P07949 [Y791F], sequence (P07949 whole entry Y791F): as the sequence (P07949 whole entry) above, with Y791F counted along it

`CCCCNc1ncc2c(-c3ccc(F)cc3)nn(C[C@H]3CC[C@H](N)CC3)c2n1` [PYRAZOLOPYRIMIDINE]: the inhibition in data set [1] worked out at 82%; in [2], 92%; in [3], 59%; in data set [4] it was 56%. Further, the Vdss with Mus musculus [5] was determined as 5.83 L/kg. The same compound registered a F in the data set with Mus musculus [6] of 57%.
Consider `N[C@H]1CC[C@H](Cn2nc(-c3ccc(N4CCNCC4)cc3)c3cnc(NCCCc4ccccc4)nc32)CC1`, for which the inhibition turned out to be 82% in data set [1], 94% in [2], 79% in data set [3] and 67% in [4].
For the compound `CNc1ncc2c(C(C)C)nn(C[C@@H]3CCCN3)c2n1`, the negative logarithm of the IC50 (pIC50) in data set [7] and in [8] was below 4.52 throughout.
In data set [9], `CC(C)n1cnc2c(Nc3cccc(Cl)c3)nc(NCCO)nc21` gave a pIC50 of 4.96.
On to `CNc1ncc2c(C(C)C)nn(CC3CCNCC3)c2n1`, for which the negative-log IC50 (pIC50) in data set [7] and in [8] was below 4.52 each time.
